In ChEMBL document CHEMBL2390899, “Synthesis of new 18F-radiolabeled silicon-based nitroimidazole compounds” (Bioorg Med Chem, 2013):
Blank lines part the entries; values can stand above or below the compound they belong to.

What was measured:
[1] = Half life of the compound; format: physicochemical
[2] = Lipophilicity, log D of the compound at pH 4; format: physicochemical; settings: buffer
[3] = Half life human plasma by radio-HPLC and radio-TLC analysis; format: ADME, cell-free
Procedure, shortened: (§1)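 The 18F-labelled compound was incubated in human plasma at 37 °C and monitored by radio-HPLC and radio-TLC for at least 120 min. The intact fraction and the half-life were obtained from this time course.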

[4] = Half life of the compound in saline at pH 5.5 by radio-HPLC and radio-TLC analysis; format: physicochemical
Procedure, shortened: (§2)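 Aqueous saline (pH 5.5) samples of the 18F compound were analysed by radio-HPLC and radio-TLC at 5, 15, 30, 60 and 120 min to follow hydrolysis of the Si–F bond. Hydrolysis was followed up to 180 min. Half-life was taken from the decay of intact tracer.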

[5] = Lipophilicity, log D of the compound at pH 7.4; format: physicochemical; settings: buffer
[6] = species: Rattus norvegicus; assay: Biodistribution in Wistar rat bladder at 10 MBq after 90 mins by PET analysis; format: ADME, organism-based, Urinary bladder/Urine; settings: in vivo, 1.5 h
[7] = tested on: Muscle tissue; assay: Biodistribution in Wistar rat muscle at 10 MBq after 90 mins by PET analysis; format: ADME, organism-based; settings: in vivo, 1.5 h
[8] = tested on: Heart; assay: Biodistribution in Wistar rat heart at 10 MBq after 90 mins by PET analysis; format: ADME, organism-based; settings: in vivo, 1.5 h
[9] = tested on: Liver; assay: Biodistribution in Wistar rat liver at 10 MBq after 90 mins by PET analysis; format: ADME, organism-based; settings: in vivo, 1.5 h
[10] = tested on: Intestine; assay: Biodistribution in Wistar rat intestine at 10 MBq after 90 mins by PET analysis; format: ADME, organism-based; settings: in vivo, 1.5 h
[11] = species: Rattus norvegicus; assay: Biodistribution in Wistar rat femur bone at 10 MBq after 90 mins by PET analysis; format: ADME, organism-based, Bone element; settings: in vivo, 1.5 h
[12] = Drug degradation in water at pH 7.4 by radio-HPLC and radio-TLC analysis; format: physicochemical; settings: read-out: Drug degradation
Procedure, shortened: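 Decomposition of the 18F compound in water at pH 7.4 was followed by radio-HPLC and radio-TLC, read after 120 min.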

[13] = Metabolic stability in human plasma assessed as compound remaining after 2 hrs by radio-HPLC and radio-TLC analysis; format: ADME, cell-free; settings: read-out: Stability; procedure, shortened: as §1
[14] = Chemical stability of the compound in saline after 2 hrs at pH 5.5 by radio-HPLC and radio-TLC analysis; format: physicochemical; settings: read-out: Stability; procedure, shortened: as §2
[15] = Chemical stability of the compound in saline after 180 mins at pH 5.5 by radio-HPLC and radio-TLC analysis; format: physicochemical; settings: buffer, pH 5.5, 3 h; procedure, shortened: as §2
[16] = Octanol-water partition coefficient, log P of the compound; format: physicochemical
Procedure, shortened: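 LogP was calculated as clogP with ChemDraw 11.0.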

half-life [1]: 2.17 h
SMILES: O=[N+]([O-])c1nccn1CCC[Si]([18F])(c1cccc2ccccc12)c1cccc2ccccc12

logD [2]: 0.12
half-life [3]: < 5 min
half-life [4]: 1 h
SMILES: O=C(Cn1ccnc1[N+](=O)[O-])NCCC[Si]([18F])(c1cccc2ccccc12)c1cccc2ccccc12

half-life [3]: < 5 min
half-life [4]: 1 h
SMILES: O=[N+]([O-])c1nccn1CCOCCOCc1cn(CCC[Si]([18F])(c2cccc3ccccc23)c2cccc3ccccc23)nn1

logD [5]: 2.12
SUV [6]: 9.5%
SUV [7]: 0.3%
SUV [8]: 0.5%
SUV [9]: 7.3%
SUV [10]: 6.5%
SUV [11]: 2.8%
degraded [12]: < 10%
remaining at 2 h [13]: 85%
remaining at 2 h [14]: 100%
Stability [15]: Stable
SMILES: CC(C)(C)[Si]([18F])(c1cccc(C(=O)NCCn2ccnc2[N+](=O)[O-])c1)C(C)(C)C

P [16]: 5.7
SMILES: O=C(Cn1ccnc1[N+](=O)[O-])NCC(F)(F)C(F)(F)F
